According to ChEMBL document CHEMBL4350999, “Enhanced tumor retention of NTSR1-targeted agents by employing a hydrophilic cysteine cathepsin inhibitor” (Eur J Med Chem, 2019):
Activity calls are given as the source filed them. The rule behind the calls is not given here.

Key:
[1] = Drug uptake in large intestine of SCID mouse xenografted with human HT-29 cells pretreated for 1 hr with colchicine at 1 mg/kg, ip followed by 177Lu labelled compound at 0.37 MBq/mouse, iv measured at 24 hrs by gamma counter analysis; format: ADME, organism-based; conditions: in vivo
How it was run: (§1)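 HT-29 flank xenografts in female SCID mice (5 × 10^6 cells in Matrigel, about 80 mm3). Colchicine 1 mg/kg was given i.p. before a tail-vein injection of 10 μCi (0.37 MBq) of purified 177Lu-conjugate. Tissues were taken at 24 h, weighed and gamma-counted as %ID/g; mean ± SD, n = 5.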

[2] = Ratio of drug uptake in SCID mouse xenograted with human HT-29 cells assessed as tumour retention to drug uptake in lung of SCID mouse xenografted with human HT-29 cells cotreated with D-lysine at 40 mg/kg measured after 24 hrs using 177Lu labelled compound; format: ADME, organism-based, Tumor/Lung; conditions: in vivo
[3] = Drug retention in tumor of mouse xenografted with human HT-29 cells assessed as tissue-conjugate adduct formation at 29.6 MBq co-treated with D-lysine at 40 mg/kg measured after 72 hrs using 177Lu labelled compound by SDS-PAGE analysis; format: ADME, organism-based, Neoplasm; conditions: in vivo
Cathepsin B [4] = target: T1, Cathepsin B (Homo sapiens, UniProt P07858); test: Binding affinity to human liver cathepsin B assessed as protein-conjugate adduct formation at 0.74 MBq incubated for 30 mins in presence of E-64 using 177Lu labelled compound by SDS-PAGE analysis; conditions: 0.74 M
How it was run: (§2)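 Purified human liver CatB or CatL (3 nM) in 50 mM sodium acetate/1 mM EDTA pH 5.0 incubated 30 min with 177Lu conjugate (500,000 cpm) in Tris/MgCl2/DTT buffer pH 5.5, alone or with E-64 (10 μM) or N1 (20 μM). Mixtures heated 85 °C 2 min, run on 16% tris-glycine gel at 110 V for 90 min, and read by phosphor autoradiography.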

[5] = Drug uptake in brain of SCID mouse xenografted with human HT-29 cells pretreated for 1 hr with colchicine at 1 mg/kg, ip followed by 177Lu labelled compound at 0.37 MBq/mouse, iv measured at 24 hrs by gamma counter analysis; format: ADME, organism-based; conditions: in vivo; how it was run: as §1
[6] = Drug uptake in muscle of SCID mouse xenografted with human HT-29 cells pretreated for 1 hr with colchicine at 1 mg/kg, ip followed by 177Lu labelled compound at 0.37 MBq/mouse, iv measured at 24 hrs by gamma counter analysis; format: ADME, organism-based, Muscle tissue; conditions: in vivo; how it was run: as §1
[7] = Drug retention in tumor lysates of mouse xenografted with human HT-29 cells assessed as macromolecule associated radioactivity at 29.6 MBq measured after 72 hrs using 177Lu labelled compound by gamma counter analysis relative to control; format: ADME, tissue-based, Neoplasm; conditions: in vivo
How it was run: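 HT-29 xenograft mice given 800 μCi (29.6 MBq) 177Lu conjugate i.v. and killed at 72 h. Tumor, liver and kidney homogenized in RIPA with protease inhibitor and supernatants run on SDS-PAGE autoradiography. Other supernatant aliquots filtered through 10 kDa MWCO devices to give the % macromolecule-associated radioactivity; n = 3.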

Cathepsin B [8] = target: T1, Cathepsin B; test: Inhibition of human liver cathepsin B assessed as inhibition constant using Z-Arg-Arg-AMC as substrate measured every 5 mins for 1 hr by fluorescence assay
[9] = Ratio of drug uptake in SCID mouse xenograted with human HT-29 cells assessed as tumour retention to drug uptake in blood of SCID mouse xenografted with human HT-29 cells cotreated with D-lysine at 40 mg/kg measured after 24 hrs using 177Lu labelled compound; format: ADME, organism-based, Tumor/Blood
How it was run: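 HT-29 s.c. xenografts in female SCID mice. 177Lu conjugate given i.v. by tail vein at 10 μCi (0.37 MBq)/mouse, co-injected with D-lysine 40 mg/kg. Tissues were taken at 24 h, weighed and gamma counted. Uptake expressed as %ID/g (n = 5, mean ± SD); tumor-to-tissue ratios derived from these values.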

[10] = Ratio of drug uptake in SCID mouse xenograted with human HT-29 cells assessed as tumour retention to drug uptake in spleen of SCID mouse xenografted with human HT-29 cells cotreated with D-lysine at 40 mg/kg measured after 24 hrs using 177Lu labelled compound; format: ADME, organism-based, Tumor/Spleen; conditions: in vivo
[11] = Ratio of drug uptake in SCID mouse xenograted with human HT-29 cells assessed as tumour retention to drug uptake in muscle of SCID mouse xenografted with human HT-29 cells cotreated with D-lysine at 40 mg/kg measured after 24 hrs using 177Lu labelled compound; format: ADME, organism-based, Tumor/Muscle; conditions: in vivo
[12] = Drug uptake in kidney of SCID mouse xenografted with human HT-29 cells pretreated for 1 hr with colchicine at 1 mg/kg, ip followed by 177Lu labelled compound at 0.37 MBq/mouse, iv measured at 24 hrs by gamma counter analysis; format: ADME, organism-based; conditions: in vivo; how it was run: as §1
[13] = Drug uptake in stomach of SCID mouse xenografted with human HT-29 cells pretreated for 1 hr with colchicine at 1 mg/kg, ip followed by 177Lu labelled compound at 0.37 MBq/mouse, iv measured at 24 hrs by gamma counter analysis; format: ADME, organism-based; conditions: in vivo
How it was run: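 HT-29 xenograft SCID mice pretreated with colchicine 1 mg/kg i.p., then given 177Lu conjugate i.v. at 10 μCi (0.37 MBq)/mouse. Tissues excised at 24 h, weighed and gamma counted for %ID/g (n = 5, mean ± SD).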

[14] = Drug uptake in kidney of SCID mouse xenografted with human HT-29 cells using 177Lu labelled compound at 0.37 MBq/mouse, iv co-treated with D-lysine at 40 mg/kg measured at 24 hrs by gamma counter analysis; format: ADME, organism-based; conditions: in vivo
How it was run: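 Female SCID mice bore s.c. HT-29 xenografts (5 × 10^6 cells in Matrigel, about 80 mm3). D-lysine 40 mg/kg was co-injected i.v. with 10 μCi (0.37 MBq) of purified 177Lu-conjugate. Tissues were harvested at 24 h, weighed and gamma-counted, reported as %ID/g; mean ± SD, n = 5.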

[15] = Drug retention in kidney of mouse xenografted with human HT-29 cells assessed as reduction in tissue-conjugate adduct formation at 29.6 MBq co-treated with D-lysine at 40 mg/kg measured after 72 hrs using 177Lu labelled compound by SDS-PAGE analysis; format: ADME, organism-based; conditions: in vivo
Cathepsin B [16] = target: T1, Cathepsin B; test: Binding affinity to human liver cathepsin B assessed as protein-conjugate adduct formation at 0.74 MBq incubated for 30 mins in presence of DOTA-beta-ala-[N-alpha-Me8, Dmt11, Tle12] NT6-13 using 177Lu labelled compound by SDS-PAGE analysis; conditions: 0.74 M; how it was run: as §2
[17] = Drug localization in endolysosomal compartment of human HT-29 cells assessed as decrease in co-localization efficiency at 5 uM incubated for 2 hrs and measured over 24 hrs using natEu labelled compound by lysotracker green staining based confocal microscopic analysis relative to control; format: ADME, subcellular; conditions: ht-29, 5 µM
How it was run: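 HT-29 cells (1.25 × 10^5/well) loaded with natEu conjugate (5 μM), washed, then chased in fresh medium up to 24 h. Lysotracker Green (100 nM) applied 2 h before each read; cells fixed and imaged confocally at 405/488 nm. Per-cell mean fluorescence and Lysotracker co-localization quantified.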

Compound	Drug uptake [1] [% ID/g]	Ratio [2]	Drug uptake [3]	Activity (Cathepsin B [4])	Drug uptake [5] [% ID/g]	Drug uptake [6] [% ID/g]	Drug uptake [7] [%]	Ki (Cathepsin B [8]) [nM]	Kp at 24 h [9]	Ratio [10]	Ratio [11]	Drug uptake [12] [% ID/g]	Drug uptake [13] [% ID/g]	Drug uptake [14] [% ID/g]	Drug uptake [15] [%]	Activity (Cathepsin B [16])	Drug uptake [17] [%]
Cc1cc(O)cc(C)c1C[C@H](NC(=O)[C@@H]1CCCN1C(=O)[C@H](CCCNC(=N)N)NC(=O)[C@H](CCCNC(=N)N)N(C)C(=O)[C@@H]1CCCN1C(=O)[C@H](CCCCN)NC(=O)[C@@H](CO)NC(=O)[C@@H](CO)NC(=O)[C@@H](CO)NC(=O)[C@H](Cc1cn(CCNC(=O)[C@H](CCCNC(=N)N)NC(=O)[C@H](CC(C)C)NC(=O)C2OC2C(=O)O)nn1)NC(=O)CN1CCN(CC(=O)O)CCN(CC(=O)O)CCN(CC(=O)O)CC1)C(=O)N[C@H](C(=O)N[C@@H](CC(C)C)C(=O)O)C(C)(C)C (some centres not stated)	0.67	15	Active	inactive	0.07	0.06	80	110	299	8	250	26	0.29	34	47	Active	
Cc1cc(O)cc(C)c1C[C@H](NC(=O)[C@@H]1CCCN1C(=O)[C@H](CCCNC(=N)N)NC(=O)[C@H](CCCNC(=N)N)N(C)C(=O)[C@@H]1CCCN1C(=O)[C@H](CCCCN)NC(=O)[C@@H](CO)NC(=O)[C@@H](CO)NC(=O)[C@@H](CO)NC(=O)[C@H](Cc1cn(CCNC(=O)[C@H](CCCNC(=N)N)NC(=O)[C@H](CC(C)C)NC(=O)CCC(=O)O)nn1)NC(=O)CN1CCN(CC(=O)O)CCN(CC(=O)O)CCN(CC(=O)O)CC1)C(=O)N[C@H](C(=O)N[C@@H](CC(C)C)C(=O)O)C(C)(C)C																	20
